Molecules are shown by their SMILES.

The test system of test [1] is Mus musculus. Briefly: Anticonvulsant activity in ip dosed DBA/2 mouse assessed as inhibition of auditory stimulation-induced tonic seizures administered 30 mins before auditory stimulation. The format is functional. The following applies: DBA/2, ip. Put shortly:
(§1)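 DBA/2 mice (8-12 g, 22-25 days old, either sex), groups of 10, given vehicle or drug ip and exposed to auditory stimulation 30 min later. Latency to and incidence of each seizure phase scored. ED50 per seizure phase derived from dose–response curves by Litchfield–Wilcoxon, with 95% confidence limits; at least 32 animals per ED50. Fisher's exact test used for incidence.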

For test [2], the system named is Mus musculus. Briefly: Anticonvulsant activity in ip dosed DBA/2 mouse assessed as inhibition of auditory stimulation-induced clonic seizures administered 30 mins before auditory stimulation. In kind it is functional. The following applies: DBA/2, ip. In a few lines:
as §1

Test [3] deals with Carbonic anhydrase 9 (Homo sapiens, UniProt Q16790). Briefly: Inhibition of human recombinant carbonic anhydrase 9 catalytic domain by stopped flow CO2 hydration method.

A word on the ED50: it is the dose that gives a 50% effect, or the effect in half of the subjects. For the compound `COc1cc2c(cc1OC)C(c1ccc(Br)cc1)N(C(=O)CN1CCCCC1)CC2` (stereo not drawn), the ED50 in test [1] was 8.17 µmol/kg; in test [2], 12.7 µmol/kg.
On the same counts, the results for `COc1cc2c(cc1OC)C(c1ccccc1)NCC2` (stereo not drawn) are 19.3 µmol/kg and 44.8 µmol/kg.
On the same counts, the results for `COc1cc2c(cc1OC)C(c1ccc(C)cc1)NCC2` (stereo not drawn) are 36.5 µmol/kg and 48.6 µmol/kg.
On the same counts, the results for `COc1cc2c(cc1OC)C(c1ccc(C#N)cc1)NCC2` (stereo not drawn) are 48.6 µmol/kg and greater than 100 µmol/kg.
Take `COc1cc2c(cc1OC)C(c1ccc(F)cc1)NCC2` (stereo not drawn): the ED50 in test [1] is 26.4 µmol/kg; in test [2] it was 57.8 µmol/kg.
Usually Ki stands for a dissociation constant, usually derived from enzyme kinetics or from competition with a known ligand. `COc1cc2c(cc1OC)C(c1ccc([N+](=O)[O-])cc1)N(S(N)(=O)=O)CC2` (stereo not drawn): the Ki in test [3] amounted to 0.48 µM. Also, the ED50 in test [1] and in test [2] was greater than 100 µmol/kg in each case.
Turning to `COc1cc2c(cc1OC)C(c1ccc(N)cc1)NCC2` (stereo not drawn), the figures for the ED50 in test [1] and in test [2] were 28.6 µmol/kg and 46.6 µmol/kg, respectively.
The corresponding values for `COc1cc2c(cc1OC)C(c1ccccc1)N(S(N)(=O)=O)CC2` (stereo not drawn) are 7.82 µmol/kg and greater than 100 µmol/kg.
Regarding `COc1cc2c(cc1OC)C(c1ccc(Br)cc1)N(S(N)(=O)=O)CC2` (stereo not drawn), in test [3], the Ki stood at 8.2 µM. For the same compound, the values for the 50% effective dose (ED50) in test [1] and in test [2] were 67.3 µmol/kg and greater than 100 µmol/kg, respectively.
Turning to `COc1cc2c(cc1OC)C(c1cccc(N)c1)NCC2` (stereo not drawn), the median effective dose (ED50) in test [1] was determined as 18.2 µmol/kg; in test [2], 40.4 µmol/kg.
On to `COc1cc2c(cc1OC)C(c1cccc([N+](=O)[O-])c1)N(S(N)(=O)=O)CC2` (stereo not drawn), for which the Ki in test [3] is 6.45 µM. The ED50 in test [1] and in test [2] was greater than 100 µmol/kg in each case.
On to `COc1cc2c(cc1OC)C(c1ccc(C)cc1)N(S(N)(=O)=O)CC2` (stereo not drawn), for which the Ki in test [3] was found to be 6.75 µM. The ED50 in test [1] turned out to be 51.7 µmol/kg; in test [2] it was 97.1 µmol/kg.
Consider `COc1cc2c(cc1OC)C(c1ccc(Cl)cc1)N(S(N)(=O)=O)CC2` (stereo not drawn), for which the inhibitory constant (Ki) in test [3] is 7.54 µM. The ED50 in test [1] was found to be 7.25 µmol/kg; in test [2] it was 23.5 µmol/kg.
The corresponding values for `COc1cc2c(cc1OC)C(c1ccc(C#N)cc1)N(S(N)(=O)=O)CC2` (stereo not drawn) are 4.98 µM, greater than 100 µmol/kg and greater than 100 µmol/kg.
With `COc1cc2c(cc1OC)C(c1ccc(N)cc1)N(S(N)(=O)=O)CC2` (stereo not drawn), the ED50 turned out to be 3.6 µmol/kg in test [1] and 17.7 µmol/kg in test [2].
On the same counts, the results for `COc1cc2c(cc1OC)C(c1ccc(F)cc1)N(S(N)(=O)=O)CC2` (stereo not drawn) are 41.8 µmol/kg and greater than 100 µmol/kg.
Take `COc1cc2c(cc1OC)C(c1cccc(N)c1)N(S(N)(=O)=O)CC2` (stereo not drawn): in test [3], the inhibition constant Ki turned out to be 8.13 µM. The values for the ED50 in test [1] and in test [2] were 65.8 µmol/kg and greater than 100 µmol/kg, respectively.
For the compound `COc1cc2c(cc1OC)C(c1ccc(Cl)cc1)NCC2` (stereo not drawn), the figures for the median effective dose (ED50) in test [1] and in test [2] were 19.3 µmol/kg and 20.1 µmol/kg, respectively.
With `COc1cc2c(cc1OC)C(c1ccc([N+](=O)[O-])cc1)NCC2` (stereo not drawn), the ED50 amounted to 56.1 µmol/kg in test [1] and 101 µmol/kg in test [2].
On the same counts, the results for `COc1cc2c(cc1OC)C(c1ccc(Br)cc1)NCC2` (stereo not drawn) are 12.5 µmol/kg and 30.6 µmol/kg.
The corresponding values for `COc1cc2c(cc1OC)C(c1cccc([N+](=O)[O-])c1)NCC2` (stereo not drawn) are 7.2 µmol/kg and 19.3 µmol/kg.
On the same counts, the results for `COc1cc2c(cc1OC)C(c1ccc(Cl)cc1)N(C(C)=O)CC2` (stereo not drawn) are 2.39 µmol/kg and 4.18 µmol/kg.
`CC1(C)O[C@@H]2[C@@H](CO[C@@]3(COS(N)(=O)=O)OC(C)(C)O[C@@H]23)O1` [TOPIRAMATE]: the values for the ED50 in test [1] and in test [2] were 18 µmol/kg and 35.7 µmol/kg, respectively.

For the origin of these results see ChEMBL document CHEMBL1136887, “Synthesis and evaluation of pharmacological profile of 1-aryl-6,7-dimethoxy-3,4-dihydroisoquinoline-2(1H)-sulfonamides” (Bioorg Med Chem, 2009).
